Results as given in article PMC6409185 (Investigational new drugs, 2018).

Tests used:
Format in all cases: biochemical
Settings in all cases: relaxation assay in the presence of 100 μM compound
Calf Topo I (cTopo I) = assay: Relaxation assay for eukaryotic Topo I
How it was run: (§1)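 Commercial calf or human Topo I, 1 unit (the amount that fully relaxes 0.3 μg supercoiled pBR322), with 0.3 μg supercoiled pBR322 and test compound in 50 mM Tris-HCl pH 7.5, 100 mM NaCl, 10 mM MgCl2, 1 mM DTT, 50 μg/ml BSA. Run 15 min at 37°C, stopped with 25 mM EDTA. Products run on 1.2% agarose in TAE (2 V/cm, 15 h), stained with ethidium bromide, imaged and quantified.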

hTopo I = target: T1, hTopo I (Homo sapiens, UniProt P11387); assay: Relaxation assay for eukaryotic Topo I
T1 sequence (P11387 1-765): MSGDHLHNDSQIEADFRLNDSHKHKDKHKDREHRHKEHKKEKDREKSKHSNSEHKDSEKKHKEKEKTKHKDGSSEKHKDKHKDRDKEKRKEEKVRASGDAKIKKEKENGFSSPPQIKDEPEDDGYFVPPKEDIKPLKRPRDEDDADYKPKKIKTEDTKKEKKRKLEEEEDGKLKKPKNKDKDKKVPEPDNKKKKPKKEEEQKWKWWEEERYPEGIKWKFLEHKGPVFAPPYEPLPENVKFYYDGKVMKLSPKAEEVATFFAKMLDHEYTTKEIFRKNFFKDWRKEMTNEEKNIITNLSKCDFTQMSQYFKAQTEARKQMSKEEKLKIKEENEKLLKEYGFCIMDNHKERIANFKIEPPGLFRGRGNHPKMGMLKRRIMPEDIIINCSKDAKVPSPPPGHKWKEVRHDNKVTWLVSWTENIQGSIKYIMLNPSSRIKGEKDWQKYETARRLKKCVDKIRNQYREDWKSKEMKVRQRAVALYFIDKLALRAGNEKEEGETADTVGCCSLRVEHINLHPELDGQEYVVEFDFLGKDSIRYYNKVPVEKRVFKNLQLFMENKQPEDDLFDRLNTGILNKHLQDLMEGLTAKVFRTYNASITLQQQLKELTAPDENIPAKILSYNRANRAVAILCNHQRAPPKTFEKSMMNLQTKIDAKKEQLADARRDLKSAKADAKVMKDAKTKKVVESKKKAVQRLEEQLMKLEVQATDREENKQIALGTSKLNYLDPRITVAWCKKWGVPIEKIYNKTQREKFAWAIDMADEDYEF
How it was run: as §1

E. coli Topo I = E. coli Topo I (Escherichia coli, UniProt P06612); assay: Relaxation assay with E. coli Topo I
Chain of E. coli Topo I (P06612 whole entry): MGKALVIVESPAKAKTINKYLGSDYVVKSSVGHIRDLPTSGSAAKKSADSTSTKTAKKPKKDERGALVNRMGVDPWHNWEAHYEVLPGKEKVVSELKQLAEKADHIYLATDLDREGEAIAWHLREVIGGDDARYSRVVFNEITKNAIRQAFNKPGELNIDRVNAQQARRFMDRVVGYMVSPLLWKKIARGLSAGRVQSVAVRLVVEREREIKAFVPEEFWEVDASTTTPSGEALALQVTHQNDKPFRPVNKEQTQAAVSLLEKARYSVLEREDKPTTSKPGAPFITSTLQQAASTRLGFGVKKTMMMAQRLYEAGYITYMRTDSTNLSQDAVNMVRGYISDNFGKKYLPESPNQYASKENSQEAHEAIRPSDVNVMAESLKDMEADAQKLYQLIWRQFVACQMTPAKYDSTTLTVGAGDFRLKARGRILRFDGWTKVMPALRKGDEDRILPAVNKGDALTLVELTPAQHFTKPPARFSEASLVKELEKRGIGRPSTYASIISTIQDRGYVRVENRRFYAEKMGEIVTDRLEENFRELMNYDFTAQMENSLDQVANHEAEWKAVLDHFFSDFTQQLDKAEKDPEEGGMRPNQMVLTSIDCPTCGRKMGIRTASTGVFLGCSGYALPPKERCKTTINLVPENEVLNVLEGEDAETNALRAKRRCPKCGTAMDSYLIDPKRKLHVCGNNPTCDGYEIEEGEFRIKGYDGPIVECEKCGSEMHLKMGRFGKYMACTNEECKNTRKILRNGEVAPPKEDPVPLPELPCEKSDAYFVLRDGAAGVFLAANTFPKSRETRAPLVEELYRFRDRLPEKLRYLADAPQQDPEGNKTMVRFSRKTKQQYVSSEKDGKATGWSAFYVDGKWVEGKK

COc1c(N2CC[C@@H](CN)C2)c(F)cc2c(=O)c(C(=O)O)cn(C3CC3)c12 [UING-5-249]
No^2: inhibition of cTopo I (Calf Topo I (cTopo I)) | inhibition of hTopo I (hTopo I) | inhibition of E. coli Topo I (E. coli Topo I)
